This note sets out measurements from ChEMBL document CHEMBL1152927, “Diterpene glycosides from the seeds of Pharbitis nil” (J Nat Prod, 2009).

Broadly, the IC50 is the concentration that inhibits the measured activity by half.

Format in all cases: functional, cell-based
One test concerns SK-OV-3. The test can be described thus: Cytotoxicity against human SKOV3 cells by SRB assay. The method, boiled down: (§1)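 Sulforhodamine B (SRB) assay against cultured human cancer cell lines, run at the Korea Research Institute of Chemical Technology. Cytotoxicity is reported as IC50 in µM.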
The test system of a further test is SK-MEL-2. As to the kind of experiment: Cytotoxicity against human SK-MEL-2 cells by SRB assay. The method, boiled down:
as §1
On the technique in general: Sulforhodamine B stains cellular protein and so reports cell mass.

The test system of a further test is HCT-15. The test can be described thus: Cytotoxicity against human HCT15 cells by SRB assay. A digest of the protocol: as §1
In a further test the test system is A549. As to the kind of experiment: Cytotoxicity against human A549 cells by SRB assay. A digest of the protocol: as §1

Consider `COc1cccc2c1C(=O)c1c(O)c3c(c(O)c1C2=O)C[C@@](O)(C(=O)CO)C[C@@H]3O[C@H]1C[C@H](N)[C@H](O)[C@H](C)O1` [DOXORUBICIN], for which the IC50 in the test on SK-OV-3 was found to be 0.056 µM; in the test on SK-MEL-2, 0.117 µM; in the test on HCT-15, 0.164 µM.
Take `C=C1C[C@]23C[C@@H]1CC[C@H]2[C@]1(C)CCC[C@@](C)(C(=O)O[C@@H]2O[C@H](CO)[C@@H](O)[C@H](O)[C@H]2O)[C@H]1C[C@@H]3O` [PHARBOSIDE A]: the IC50 in the test with A549, with SK-OV-3, in the test on SK-MEL-2 and in the test with HCT-15 was greater than 30 µM throughout.
Consider `C[C@]12CCC[C@@]3(C)C(=O)O[C@@H]([C@H](O)[C@@]45C[C@H](CC[C@@H]14)[C@](O)(CO)C5)[C@@H]23`, for which the IC50 with A549, in the test with SK-OV-3, with SK-MEL-2 and with HCT-15 was greater than 30 µM each time.
`COC(=O)[C@]1(C)CCC[C@@]2(C)[C@@H]3CC[C@H]4C[C@]3(C[C@@]4(CO)O[C@@H]3O[C@H](CO)[C@@H](O)[C@H](O)[C@H]3O)[C@@H](O)[C@@H](O)[C@@H]21` [PHARBOSIDE C]: the IC50 with A549, in the test on SK-OV-3, in the test with SK-MEL-2 and with HCT-15 was greater than 30 µM each time.
As for `C[C@@]12CCC[C@@](C)(C(=O)O)[C@H]1[C@H](O)[C@H](O)[C@@]13C[C@H](CC[C@@H]21)[C@](O)(CO)C3`, the IC50 with A549, with SK-OV-3, in the test on SK-MEL-2 and in the test on HCT-15 was greater than 30 µM in each case.
Regarding `C[C@@]12CCC[C@@](C)(C(=O)O)[C@H]1[C@H](O)[C@H](O)[C@@]13C[C@H](CC[C@@H]21)[C@@](O)(CO)C3`, the IC50 in the test with A549, with SK-OV-3, in the test with SK-MEL-2 and with HCT-15 was greater than 30 µM in each case.
For `C=C1C[C@]23C[C@@H]1CC[C@H]2[C@]1(C)CCC[C@@](C)(C(=O)O[C@@H]2O[C@H](CO)[C@@H](O)[C@H](O)[C@H]2O)C1[C@@H]3C=O` (stereo partly drawn) [PHARBOSIDE G], the IC50 in the test with A549, in the test with SK-OV-3, in the test on SK-MEL-2 and in the test on HCT-15 was greater than 30 µM in each case.
On to `C[C@@]12CCC[C@@](C)(C(=O)O)[C@H]1[C@H](O)[C@H](O)[C@@]13C[C@H](CC[C@@H]21)[C@](O)(CO[C@@H]1O[C@H](CO)[C@@H](O)[C@H](O)[C@H]1O)C3` [PHARBOSIDE E], for which the IC50 with A549 amounted to 23.6 µM; in the test on SK-OV-3 it was 13.8 µM; in the test on SK-MEL-2 it was 15.2 µM; in the test with HCT-15 it was 22.1 µM.
On to `C[C@@]12CCC[C@@](C)(C(=O)O)[C@H]1[C@H](O)[C@H](O)[C@@]13C[C@H](CC[C@@H]21)[C@](CO)(O[C@@H]1O[C@H](CO)[C@@H](O)[C@H](O)[C@H]1O)C3` [PHARBOSIDE F], for which the IC50 with A549, with SK-OV-3, with SK-MEL-2 and with HCT-15 was greater than 30 µM throughout.
For `C[C@@]12CCC[C@@](C)(C(=O)O[C@@H]3O[C@H](CO)[C@@H](O)[C@H](O)[C@H]3O)[C@H]1[C@H](O)[C@H](O)[C@@]13C[C@H](CC[C@@H]21)[C@](O)(CO)C3` [PHARBOSIDE D], the IC50 with A549 was 25.2 µM; in the test on SK-OV-3, 28.7 µM; in the test on SK-MEL-2 it was 14.3 µM; in the test on HCT-15, 17.2 µM.
In the case of `C=C1C[C@]23C[C@@H]1CC[C@H]2[C@]1(C)CCC[C@@](C)(C(=O)O[C@@H]2O[C@H](CO)[C@@H](O)[C@H](O)[C@H]2O)[C@H]1C[C@H]3O` [PHARBOSIDE B], the IC50 in the test on A549, in the test on SK-OV-3, in the test with SK-MEL-2 and in the test with HCT-15 was greater than 30 µM in each case.
